{"source": "paper PMC6319658", "about": "(Journal of natural products, 2018)", "key": {"[1]": {"system": "ERK", "experiment": "ERK kinase catalytic activity assay", "type": "biochemical", "details": "data not shown"}, "[2]": {"system": "MEK", "experiment": "MEK1 kinase activity assay", "type": "biochemical", "details": "10 μM compound; data not shown"}, "[3]": {"system": "B-Raf", "experiment": "Raf kinase catalytic activity assay", "type": "biochemical", "details": "10 μM compound; data not shown"}, "[4]": {"system": "C-Raf", "experiment": "Raf kinase catalytic activity assay", "type": "biochemical", "details": "10 μM compound; data not shown"}, "[5]": {"system": "Colo205 cells that harbor the V600E B-Raf mutation", "experiment": "Western blot analysis of ERK signaling cascade proteins in Colo205 cells", "type": "cell-based, human", "details": "for ERK protein levels / total protein levels of B-Raf, C-Raf, and MEK: 18 h treatment"}, "[6]": {"system": "60 human tumor cell lines", "experiment": "NCI-60 cell line screening assay", "type": "cell-based", "details": "for growth suppression of cell lines that harbor the B-Raf V600E mutation: Colo205 colon, MALM-3M, SK-MEL-5, MDA-MB-435 melanoma cell lines; for pattern of cytotoxicity at the GI50 level: NCI-60 screen", "in_short": "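Test compounds were submitted as DMSO solutions to the NCI-60 screen for cytotoxicity across 60 human tumor cell lines. The response patterns were analysed with bioinformatics tools on the public CellMiner site.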"}, "[7]": {"system": "cells", "details": "cited from earlier work"}, "[8]": {"system": "SUMO conjugation enzymatic cascade", "type": "biochemical", "details": "read-out: IC50, inhibition of SUMOylation of a substrate peptide; in vitro electrophoretic mobility shift assay"}}, "data": [{"molecule": "N=C1C2=C(NCCS2)C(=O)c2[nH]cc(CO)c21", "note": "[Compound 3, macrophilone C]", "values": [{"measurement": "inhibition of kinase catalytic activity of ERK", "setting": "[1]", "value": "no reduction in kinase activity"}, {"measurement": "inhibition of kinase catalytic activity of MEK", "setting": "[2]", "value": "no reduction in kinase activity"}, {"measurement": "inhibition of kinase catalytic activity of B-Raf", "setting": "[3]", "value": "no reduction in kinase activity"}, {"measurement": "inhibition of kinase catalytic activity of C-Raf", "setting": "[4]", "value": "no reduction in kinase activity"}, {"measurement": "phosphorylation (activation) of MEK and ERK", "setting": "[5]; 1 μM", "value": "increased phosphorylation"}, {"measurement": "ERK protein levels", "setting": "[5]; 10 μM", "value": "no corresponding loss"}, {"measurement": "total protein levels of B-Raf, C-Raf, and MEK", "setting": "[5]; 10 μM", "value": "striking reductions"}, {"measurement": "growth suppression of cell lines that harbor the B-Raf V600E mutation", "setting": "[6]", "value": "most potent"}, {"measurement": "pattern of cytotoxicity at the GI50 level", "setting": "[6]", "value": "selective cytotoxicity"}]}, {"molecule": "CSC1=C(N)C(=O)c2[nH]cc(CO)c2C1=N", "note": "[Compound 1, macrophilone A]", "values": [{"measurement": "inhibition of kinase catalytic activity of ERK", "setting": "[1]", "value": "no reduction in kinase activity"}, {"measurement": "inhibition of kinase catalytic activity of MEK", "setting": "[2]", "value": "no reduction in kinase activity"}, {"measurement": "inhibition of kinase catalytic activity of B-Raf", "setting": "[3]", "value": "no reduction in kinase activity"}, {"measurement": "reactive oxygen species (ROS) in cells", "setting": "[7]", "value": "increase in reactive oxygen species"}, {"measurement": "inhibition of kinase catalytic activity of C-Raf", "setting": "[4]", "value": "no reduction in kinase activity"}, {"measurement": "total protein levels of B-Raf, C-Raf, and MEK", "setting": "[5]; 1 μM", "value": "effective at reducing these proteins"}, {"measurement": "ERK protein levels", "setting": "[5]; 10 μM", "value": "no corresponding loss"}, {"measurement": "total protein levels of B-Raf, C-Raf, and MEK", "setting": "[5]; 10 μM", "value": "striking reductions"}, {"measurement": "growth suppression of cell lines that harbor the B-Raf V600E mutation", "setting": "[6]", "value": "most potent"}, {"measurement": "pattern of cytotoxicity at the GI50 level", "setting": "[6]", "value": "selective cytotoxicity"}]}, {"molecule": "O=C1C2=C(SCCN2)C2=NCCc3c[nH]c1c32", "note": "[Compound 6, macrophilone F]", "values": [{"measurement": "IC50", "setting": "[8]", "value": "> 100", "unit": "µM"}]}, {"molecule": "CN(C)CCOc1ccc(-c2nc(-c3ccc4c(c3)CC/C4=N\\O)c(-c3ccncc3)[nH]2)cc1", "note": "[SB-590885, reference compound]", "values": [{"measurement": "phosphorylation of MEK and subsequent activation of ERK", "setting": "[5]; positive control", "value": "blocked phosphorylation of MEK"}, {"measurement": "total protein concentrations in the pathway", "setting": "[5]; positive control", "value": "no significant impact"}]}, {"molecule": "N=C1C2=C(NCC[S+]2[O-])C(=O)c2[nH]cc(CO)c21", "note": "(stereo not drawn) [Compound 4, macrophilone D]", "values": [{"measurement": "inhibition of kinase catalytic activity of ERK", "setting": "[1]", "value": "no reduction in kinase activity"}, {"measurement": "inhibition of kinase catalytic activity of MEK", "setting": "[2]", "value": "no reduction in kinase activity"}, {"measurement": "inhibition of kinase catalytic activity of B-Raf", "setting": "[3]", "value": "no reduction in kinase activity"}, {"measurement": "inhibition of kinase catalytic activity of C-Raf", "setting": "[4]", "value": "no reduction in kinase activity"}, {"measurement": "phosphorylation (activation) of MEK and ERK", "setting": "[5]; 1 μM", "value": "increased phosphorylation"}, {"measurement": "ERK protein levels", "setting": "[5]; 10 μM", "value": "no corresponding loss"}, {"measurement": "total protein levels of B-Raf, C-Raf, and MEK", "setting": "[5]; 10 μM", "value": "striking reductions"}, {"measurement": "pattern of cytotoxicity at the GI50 level", "setting": "[6]", "value": "selective cytotoxicity"}]}]}
